Values after ≈ are worked out from the molar mass of the structure shown.
Legend:
[1] = molecular target: Cyclin-dependent kinase 1/cyclin B1 (Homo sapiens, UniProt P06493); assay: Inhibition of CDK1/cyclin B; format: protein-complex assay
[2] = molecular target: Cyclin-dependent kinase 4/cyclin D1 (Homo sapiens, UniProt P11802); assay: Inhibition of CDK4/cyclin D1; format: protein-complex assay
[3] = Terminal half life in Nu/Nu Balb Harlan mouse at 10 mg/kg, po; format: ADME, organism-based; parameters: dose 10 mg/kg, route oral; conditions: in vivo, read-out: beta t1/2 (converted)
[4] = Inhibition of SULU1
K562 = assay: Antiproliferative activity against human K562 cells; format: functional, cell-based
MOLT-4 = assay: Antiproliferative activity against human MOLT4 cells; format: functional, cell-based
[5] = AUC (0 to infinity) in Nu/Nu Balb Harlan mouse at 10 mg/kg, iv; format: ADME, organism-based; parameters: time infinity, dose 10 mg/kg, route intravenous; conditions: plasma
Procedure, shortened: (§1)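 Male Balb Nu/Nu mice (Harlan) received a single 10 mg/kg intravenous dose, n = 3 animals per study. Vehicle was either trifluoroacetate salt in dextrose or free base in 50% PEG 400/glucosate, depending on compound. Parameters were reported as mean ± standard deviation.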

[6] = molecular target: Glycogen synthase kinase-3 beta (Homo sapiens, UniProt P49841); assay: Inhibition of GSK3-beta
Caco-2 = assay: Apparent permeability across human Caco2 cells; format: ADME, cell-based
[7] = Inhibition of NIM
[8] = molecular target: Fibroblast growth factor receptor 1 (Homo sapiens, UniProt P11362); assay: Inhibition of FGFR1
[9] = Cmax in Nu/Nu Balb Harlan mouse at 10 mg/kg, po; format: ADME, organism-based; parameters: dose 10 mg/kg, route oral; conditions: in vivo
[10] = Half life in Nu/Nu Balb Harlan mouse at 10 mg/kg, iv; format: ADME, organism-based; parameters: dose 10 mg/kg, route intravenous; conditions: in vivo; procedure, shortened: as §1
[11] = molecular target: Vascular endothelial growth factor receptor 3 (Homo sapiens, UniProt P35916); assay: Inhibition of VEGFR3
MDA-MB-468 = assay: Antiproliferative activity against human MDA-MB-468 cells; format: functional, cell-based
[12] = Volume of distribution at steady state in Nu/Nu Balb Harlan mouse at 10 mg/kg, iv; format: ADME, organism-based; parameters: dose 10 mg/kg, route intravenous; conditions: in vivo, read-out: Vdss
[13] = molecular target: Vascular endothelial growth factor receptor 2 (Homo sapiens, UniProt P35968); assay: Inhibition of VEGFR2
[14] = AUC (0 to infinity) in Nu/Nu Balb Harlan mouse at 10 mg/kg, po; format: ADME, organism-based; parameters: time infinity, dose 10 mg/kg, route oral; conditions: plasma
[15] = Solubility of the compound at pH 7; format: physicochemical; conditions: buffer
[16] = molecular target: Protein-tyrosine kinase 6 (Homo sapiens, UniProt Q13882); assay: Inhibition of BRK
MOLM-13 = assay: Antiproliferative activity against human MOLM13 cells; format: functional, cell-based
[17] = Antiproliferative activity against human SUP-M2 cells; format: functional, cell-based
[18] = molecular target: Inhibitor of nuclear factor kappa-B kinase subunit beta (Homo sapiens, UniProt O14920); assay: Inhibition of IKK2
[19] = molecular target: Serine/threonine-protein kinase PLK3 (Homo sapiens, UniProt Q9H4B4); assay: Inhibition of PLK3
[20] = molecular target: Protein kinase C beta type (Homo sapiens, UniProt P05771); assay: Inhibition of PKCbeta
[21] = molecular target: Mitogen-activated protein kinase 14 (Homo sapiens, UniProt Q16539); assay: Inhibition of P38alpha
Aurora kinase B = Aurora kinase B (Homo sapiens, UniProt Q96GD4); assay: Inhibition of Aurora-B
Sequence of Aurora kinase B (Q96GD4 whole entry): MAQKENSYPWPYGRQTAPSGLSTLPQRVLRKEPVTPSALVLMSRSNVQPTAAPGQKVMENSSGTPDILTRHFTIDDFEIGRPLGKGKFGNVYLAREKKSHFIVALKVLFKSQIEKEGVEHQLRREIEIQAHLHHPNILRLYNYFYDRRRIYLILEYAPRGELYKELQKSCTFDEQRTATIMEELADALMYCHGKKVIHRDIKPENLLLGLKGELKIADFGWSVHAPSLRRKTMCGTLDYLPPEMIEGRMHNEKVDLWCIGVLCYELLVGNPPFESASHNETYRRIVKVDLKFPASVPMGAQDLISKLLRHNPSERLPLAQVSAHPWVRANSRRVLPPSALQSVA

Sequence of Vascular endothelial growth factor receptor 3 (P35916 whole entry): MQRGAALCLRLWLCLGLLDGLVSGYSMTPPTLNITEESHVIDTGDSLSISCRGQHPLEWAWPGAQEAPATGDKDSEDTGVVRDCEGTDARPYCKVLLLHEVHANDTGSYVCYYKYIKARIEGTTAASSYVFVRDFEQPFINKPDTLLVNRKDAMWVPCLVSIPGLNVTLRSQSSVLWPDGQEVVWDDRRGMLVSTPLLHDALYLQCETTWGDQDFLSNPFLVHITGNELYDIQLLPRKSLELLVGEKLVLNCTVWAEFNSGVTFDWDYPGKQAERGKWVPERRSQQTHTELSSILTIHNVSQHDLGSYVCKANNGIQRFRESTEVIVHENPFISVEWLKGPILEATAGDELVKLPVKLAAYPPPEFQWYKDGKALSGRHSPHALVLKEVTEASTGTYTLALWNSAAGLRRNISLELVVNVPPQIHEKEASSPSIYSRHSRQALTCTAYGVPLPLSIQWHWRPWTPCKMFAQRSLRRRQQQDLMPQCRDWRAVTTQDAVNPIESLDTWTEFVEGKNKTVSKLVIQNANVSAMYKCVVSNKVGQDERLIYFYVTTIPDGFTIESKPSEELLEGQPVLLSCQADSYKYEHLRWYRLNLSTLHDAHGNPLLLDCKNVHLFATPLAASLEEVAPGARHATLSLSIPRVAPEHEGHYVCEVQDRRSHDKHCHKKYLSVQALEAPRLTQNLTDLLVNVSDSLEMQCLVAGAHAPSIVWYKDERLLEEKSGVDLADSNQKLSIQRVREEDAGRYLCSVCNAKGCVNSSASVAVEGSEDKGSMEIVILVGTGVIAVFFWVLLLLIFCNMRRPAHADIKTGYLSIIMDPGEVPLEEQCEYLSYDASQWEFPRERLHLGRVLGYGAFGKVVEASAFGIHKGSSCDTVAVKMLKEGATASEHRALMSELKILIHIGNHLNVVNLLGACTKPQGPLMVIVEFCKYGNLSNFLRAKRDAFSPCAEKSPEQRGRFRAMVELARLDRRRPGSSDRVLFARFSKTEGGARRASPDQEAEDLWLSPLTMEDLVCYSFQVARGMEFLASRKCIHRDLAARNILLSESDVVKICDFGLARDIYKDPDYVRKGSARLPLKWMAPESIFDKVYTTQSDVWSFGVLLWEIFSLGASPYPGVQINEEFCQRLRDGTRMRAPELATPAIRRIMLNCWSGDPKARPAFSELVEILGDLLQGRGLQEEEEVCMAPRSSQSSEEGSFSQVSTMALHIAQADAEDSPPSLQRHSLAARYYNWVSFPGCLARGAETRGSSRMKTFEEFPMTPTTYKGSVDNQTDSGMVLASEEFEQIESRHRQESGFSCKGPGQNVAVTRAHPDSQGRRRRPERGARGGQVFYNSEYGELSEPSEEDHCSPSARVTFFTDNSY
Sequence of Cyclin-dependent kinase 1/cyclin B1 (P06493 whole entry): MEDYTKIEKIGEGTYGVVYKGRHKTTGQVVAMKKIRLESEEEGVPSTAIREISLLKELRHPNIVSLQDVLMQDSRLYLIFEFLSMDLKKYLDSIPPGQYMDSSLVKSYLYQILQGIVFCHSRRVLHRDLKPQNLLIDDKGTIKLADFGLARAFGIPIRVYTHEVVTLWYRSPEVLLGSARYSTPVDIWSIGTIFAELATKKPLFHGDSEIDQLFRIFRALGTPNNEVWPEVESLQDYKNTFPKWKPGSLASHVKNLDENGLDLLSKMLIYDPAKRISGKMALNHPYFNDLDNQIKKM
Sequence of Cyclin-dependent kinase 1/cyclin B1 (P14635 whole entry, further chain): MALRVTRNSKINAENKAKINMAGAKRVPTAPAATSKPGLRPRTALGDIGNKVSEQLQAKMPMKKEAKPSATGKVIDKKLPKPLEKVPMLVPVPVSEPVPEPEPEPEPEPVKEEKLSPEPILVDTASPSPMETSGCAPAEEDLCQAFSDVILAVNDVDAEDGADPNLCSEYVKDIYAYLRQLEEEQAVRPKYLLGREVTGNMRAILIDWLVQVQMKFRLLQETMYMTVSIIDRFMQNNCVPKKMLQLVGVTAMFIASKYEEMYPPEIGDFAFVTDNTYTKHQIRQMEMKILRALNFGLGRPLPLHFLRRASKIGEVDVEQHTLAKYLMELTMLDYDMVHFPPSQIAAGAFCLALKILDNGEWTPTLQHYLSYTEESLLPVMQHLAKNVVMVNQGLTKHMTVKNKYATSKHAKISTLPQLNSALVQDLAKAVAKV
Sequence of Vascular endothelial growth factor receptor 2 (P35968 whole entry): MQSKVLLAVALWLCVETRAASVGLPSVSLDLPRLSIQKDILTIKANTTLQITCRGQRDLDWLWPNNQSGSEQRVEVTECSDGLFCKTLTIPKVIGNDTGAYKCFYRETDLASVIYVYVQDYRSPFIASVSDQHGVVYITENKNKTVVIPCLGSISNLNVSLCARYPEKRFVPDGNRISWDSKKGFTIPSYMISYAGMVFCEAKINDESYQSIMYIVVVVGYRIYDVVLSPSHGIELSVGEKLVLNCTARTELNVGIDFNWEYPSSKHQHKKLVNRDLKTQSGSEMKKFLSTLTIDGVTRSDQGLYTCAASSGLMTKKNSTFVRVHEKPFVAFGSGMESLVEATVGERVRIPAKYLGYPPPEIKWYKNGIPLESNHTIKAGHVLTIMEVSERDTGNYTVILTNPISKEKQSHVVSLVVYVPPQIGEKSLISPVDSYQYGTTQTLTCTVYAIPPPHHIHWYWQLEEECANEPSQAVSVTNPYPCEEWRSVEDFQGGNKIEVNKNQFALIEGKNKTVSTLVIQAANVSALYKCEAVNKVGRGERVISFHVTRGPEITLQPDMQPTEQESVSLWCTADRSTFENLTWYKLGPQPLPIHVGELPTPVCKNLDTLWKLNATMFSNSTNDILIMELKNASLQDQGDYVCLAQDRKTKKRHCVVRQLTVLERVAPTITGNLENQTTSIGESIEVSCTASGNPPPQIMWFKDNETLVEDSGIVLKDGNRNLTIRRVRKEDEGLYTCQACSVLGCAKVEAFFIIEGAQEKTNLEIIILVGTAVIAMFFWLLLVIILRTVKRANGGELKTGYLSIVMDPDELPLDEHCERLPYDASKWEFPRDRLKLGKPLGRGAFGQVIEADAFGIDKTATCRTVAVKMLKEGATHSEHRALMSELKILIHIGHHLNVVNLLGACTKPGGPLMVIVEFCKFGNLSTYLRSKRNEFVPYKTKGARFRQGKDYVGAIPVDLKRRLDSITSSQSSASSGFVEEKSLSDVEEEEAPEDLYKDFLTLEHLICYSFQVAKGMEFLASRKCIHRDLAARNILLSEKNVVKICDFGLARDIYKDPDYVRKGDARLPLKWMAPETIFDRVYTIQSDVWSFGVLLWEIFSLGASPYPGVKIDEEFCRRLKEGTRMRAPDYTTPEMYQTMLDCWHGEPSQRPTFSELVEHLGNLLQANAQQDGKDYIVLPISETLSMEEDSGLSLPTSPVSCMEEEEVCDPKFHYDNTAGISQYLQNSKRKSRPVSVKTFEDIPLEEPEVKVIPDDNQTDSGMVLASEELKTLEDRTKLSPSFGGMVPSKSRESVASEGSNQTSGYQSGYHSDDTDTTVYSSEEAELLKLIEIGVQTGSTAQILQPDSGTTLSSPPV
Sequence of Glycogen synthase kinase-3 beta (P49841 whole entry): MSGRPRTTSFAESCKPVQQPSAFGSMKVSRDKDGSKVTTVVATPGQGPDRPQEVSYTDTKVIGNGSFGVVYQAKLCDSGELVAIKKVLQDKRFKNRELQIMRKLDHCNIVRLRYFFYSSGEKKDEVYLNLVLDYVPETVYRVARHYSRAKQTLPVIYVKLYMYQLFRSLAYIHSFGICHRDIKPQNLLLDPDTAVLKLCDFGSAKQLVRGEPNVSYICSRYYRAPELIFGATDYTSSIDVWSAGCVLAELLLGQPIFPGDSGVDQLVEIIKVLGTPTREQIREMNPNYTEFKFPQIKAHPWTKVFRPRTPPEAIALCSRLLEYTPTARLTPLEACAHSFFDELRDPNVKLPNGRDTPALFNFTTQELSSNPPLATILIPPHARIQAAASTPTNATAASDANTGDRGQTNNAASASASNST
Sequence of Fibroblast growth factor receptor 1 (P11362 whole entry): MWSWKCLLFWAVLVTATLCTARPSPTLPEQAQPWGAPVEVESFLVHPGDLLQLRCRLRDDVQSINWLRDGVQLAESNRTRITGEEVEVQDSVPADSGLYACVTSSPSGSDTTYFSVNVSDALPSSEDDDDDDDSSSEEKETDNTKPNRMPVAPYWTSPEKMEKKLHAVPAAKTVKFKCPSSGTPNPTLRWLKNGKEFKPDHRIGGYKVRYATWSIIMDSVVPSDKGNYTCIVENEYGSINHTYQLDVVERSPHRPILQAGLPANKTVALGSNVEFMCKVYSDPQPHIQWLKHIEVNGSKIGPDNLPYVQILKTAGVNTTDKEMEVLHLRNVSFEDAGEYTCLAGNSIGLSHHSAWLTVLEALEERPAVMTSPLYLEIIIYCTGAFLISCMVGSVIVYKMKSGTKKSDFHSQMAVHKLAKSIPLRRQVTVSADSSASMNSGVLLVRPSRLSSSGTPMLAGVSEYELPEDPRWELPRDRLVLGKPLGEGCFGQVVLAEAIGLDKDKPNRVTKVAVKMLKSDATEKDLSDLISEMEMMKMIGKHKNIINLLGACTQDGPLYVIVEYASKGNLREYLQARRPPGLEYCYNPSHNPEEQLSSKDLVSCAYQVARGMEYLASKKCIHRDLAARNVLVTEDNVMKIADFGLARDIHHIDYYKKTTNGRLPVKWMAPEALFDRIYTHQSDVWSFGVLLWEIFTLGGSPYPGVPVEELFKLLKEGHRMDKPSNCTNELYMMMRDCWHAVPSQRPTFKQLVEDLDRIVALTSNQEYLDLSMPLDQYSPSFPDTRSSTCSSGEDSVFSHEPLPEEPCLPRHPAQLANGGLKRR

IC50 [1]: > 10 µM
IC50 [2]: > 10 µM
half-life [3]: 84 min
IC50 [4]: > 10 µM
IC50 (K562): 0.06 µM
IC50 (MOLT-4): 0.017 µM
AUC(0-inf) [5]: 5.78 µM·h
IC50 [6]: > 10 µM
Papp (Caco-2): permeable
IC50 [7]: > 10 µM
IC50 [8]: > 10 µM
Cmax [9]: 760 nM
half-life [10]: 31.2 min
IC50 [11]: > 10 µM
IC50 (MDA-MB-468): 0.041 µM
Vd [12]: 2.49 L/kg
IC50 [13]: > 10 µM
AUC(0-inf) [14]: 2.38 µM·h
solubility [15]: 163 µM (≈ 81.7 µg/mL)
IC50 [16]: > 10 µM
IC50 (MOLM-13): 0.021 µM
IC50 [18]: > 10 µM
IC50 [19]: > 10 µM
IC50 [20]: > 10 µM
IC50 [21]: > 10 µM
IC50 (Aurora kinase B): > 10 µM
Compound: CN1CCN(c2ccc(OC(F)(F)F)c(Nc3nccc(-c4cc5c(n4C)CCNC5=O)n3)c2)CC1
IC50 [17]: 0.053 µM
